{"source": "ChEMBL document CHEMBL4371059", "about": "(J Med Chem, 2019)", "key": {"[1]": {"molecular_target": "T1, Sigma intracellular receptor 2 (Rattus norvegicus) (UniProt Q5U3Y7)", "T1 sequence (whole entry)": "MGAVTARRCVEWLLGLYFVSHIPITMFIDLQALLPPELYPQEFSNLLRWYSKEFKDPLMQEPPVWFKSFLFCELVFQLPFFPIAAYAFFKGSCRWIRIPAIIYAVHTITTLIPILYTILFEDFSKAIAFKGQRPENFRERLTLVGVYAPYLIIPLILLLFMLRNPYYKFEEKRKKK", "test": "Displacement of [3H]DTG from sigma2 receptor in rat liver membranes at 1 uM after 120 mins by scintillation counting method relative to control", "assay_type": "cell membranes"}, "Mus musculus [2]": {"system": "Mus musculus", "test": "Anti-inflammatory activity against C57BL/6 mouse model of MOG-induced autoimmune encephalomyelitis assessed as inhibition of development of clinical symptoms at 100 uL of 20 uM solution administered ip starting from day 1 post immunization and measured 9 to 16 days post Mycobacterium tuberculosis H37Ra/MOG immunization", "assay_type": "functional, organism-based", "in_short": "(§1)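 C57BL/6 wild-type mice, 8–12 weeks old, were kept under SPF conditions and immunized with MOG peptide. From day 1 after immunization they received a daily ip injection of 100 µl of a 20 µM solution; controls received PBS. Clinical signs were checked daily. Tissues were taken at disease peak, days 12–15 after immunization.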"}, "T-cell [3]": {"system": "T-cell", "test": "Inhibition of PMA/ionomycin-stimulated C57BL/6 mouse T cells activation assessed as CD44-positive cells at 5 ug/ml treated for 48 hrs starting from 12 hrs post PMA/ionomycin stimulation by flow cytometry (reference value: 9.6%)", "assay_type": "functional", "parameters": "scale not given: the % may be the effect or the level left"}, "Mus musculus [4]": {"system": "Mus musculus", "test": "(§2) Anti-inflammatory activity against C57BL/6 mouse model of MOG-induced autoimmune encephalomyelitis assessed as reduction in inflammatory foci in lumbar spinal cord at 100 uL of 20 uM solution administered ip starting from day 1 post immunization and measured 9 to 16 days post Mycobacterium tuberculosis H37Ra/MOG immunization by hematoxylin and eosin staining based microscopic method", "assay_type": "functional, organism-based", "in_short": "as §1"}, "Mus musculus [5]": {"system": "Mus musculus", "test": "as §2, with “TH17 cell population” for “inflammatory foci”, “immunofluorescence” for “hematoxylin and eosin staining based”", "assay_type": "functional, organism-based", "in_short": "as §1"}, "T-cell [6]": {"system": "T-cell", "test": "Inhibition of PMA/ionomycin-stimulated C57BL/6 mouse T cells activation assessed as CD69-positive cells at 5 ug/ml treated for 48 hrs starting from 12 hrs post PMA/ionomycin stimulation by flow cytometry (reference value: 37.2%)", "assay_type": "functional", "parameters": "scale not given: the % may be the effect or the level left"}, "Mus musculus [7]": {"system": "Mus musculus", "test": "Anti-inflammatory activity against C57BL/6 mouse model of MOG-induced autoimmune encephalomyelitis assessed as reduction in immune cell infiltration in to lumbar spinal cord at 100 uL of 20 uM solution administered ip starting from day 1 post immunization and measured 9 to 16 days post Mycobacterium tuberculosis H37Ra/MOG immunization by hematoxylin and eosin staining based microscopic method", "assay_type": "functional, organism-based", "in_short": "as §1"}, "Dendritic cell [8]": {"system": "Dendritic cell", "test": "Anti-inflammatory activity in PMA/ionomycin-stimulated human PBMC-derived dendritic cells assessed as reduction in IFNgamma production at 5 ug/ml treated for 48 hrs starting from 12 hrs post PMA/ionomycin stimulation by flow cytometry", "assay_type": "functional, cell-based", "in_short": "(§3)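 PBMC were prepared from heparinized blood of healthy donors by Ficoll gradient, and DC or T cells were negatively enriched with magnetic kits. Cells were activated 12 h with PMA (5 ng/ml) plus ionomycin (500 ng/ml), then cultured 48 h with compound or PBS. Flow cytometry was gated on HLA-DR⁺CD11c⁺ for DC and CD3⁺ for T cells, with intracellular IFN-γ; n=3 donors.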"}, "T-cell [9]": {"system": "T-cell", "test": "Anti-inflammatory activity in PMA/ionomycin-stimulated human PBMC-derived T cells assessed as reduction in IFNgamma production at 5 ug/ml treated for 48 hrs starting from 12 hrs post PMA/ionomycin stimulation by flow cytometry", "assay_type": "functional, cell-based", "in_short": "as §3"}, "Mus musculus [10]": {"system": "Mus musculus", "test": "Anti-inflammatory activity against C57BL/6 mouse model of MOG-induced autoimmune encephalomyelitis assessed as CD45-positive leukocytes at 100 uL of 20 uM solution administered ip starting from day 1 post immunization and measured 9 to 16 days post Mycobacterium tuberculosis H37Ra/MOG immunization by flow cytometry (reference value: 4.4%)", "assay_type": "functional", "in_short": "as §1"}, "Dendritic cell [11]": {"system": "Dendritic cell", "test": "Anti-inflammatory activity in PMA/ionomycin-stimulated C57BL/6 mouse bone marrow derived dendritic cells assessed as reduction in IFNgamma production at 5 ug/ml treated for 48 hrs starting from 12 hrs post PMA/ionomycin stimulation by flow cytometry", "assay_type": "functional, cell-based", "in_short": "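Bone marrow from tibias and femurs was cultured 9 days with GM-CSF (150 U/ml) and IL-4 (75 U/ml). From day 7 to day 9, cells were stimulated with PMA (5 ng/ml) plus ionomycin (500 ng/ml) with or without compound. On day 9, cells were gated on MHC-II⁺CD11c⁺ and stained for intracellular IFN-γ; n=5 mice.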"}, "T-cell [12]": {"system": "T-cell", "test": "Anti-inflammatory activity in PMA/ionomycin-stimulated C57BL/6 mouse T cells assessed as reduction in IFNgamma production at 5 ug/ml treated for 48 hrs starting from 12 hrs post PMA/ionomycin stimulation by flow cytometry", "assay_type": "functional, cell-based", "in_short": "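Total T cells were isolated from wild-type mouse lymph nodes with a Pan T cell kit. Cells were activated 12 h with PMA (5 ng/ml) plus ionomycin (500 ng/ml), then cultured 48 h with compound or PBS. Analysis was by flow cytometry gated on CD3, with intracellular IFN-γ after permeabilization; n=5 mice.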"}, "T-cell [13]": {"system": "T-cell", "test": "Immunomodulatory activity in PMA/ionomycin-stimulated human PBMC-derived T cells assessed as increase in IL-10 production at 5 ug/ml treated for 48 hrs starting from 12 hrs post PMA/ionomycin stimulation", "assay_type": "functional, cell-based", "in_short": "(§4)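 Human PBMC-derived cells from healthy donors were activated with PMA (5 ng/ml) plus ionomycin (500 ng/ml), then cultured with compound or PBS. Cytokines were quantified in the culture supernatants; n=3 donors.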"}, "Dendritic cell [14]": {"system": "Dendritic cell", "test": "Immunomodulatory activity in PMA/ionomycin-stimulated human PBMC-derived dendritic cells assessed as increase in IL-10 production at 5 ug/ml treated for 48 hrs starting from 12 hrs post PMA/ionomycin stimulation", "assay_type": "functional, cell-based", "in_short": "as §4"}, "Dendritic cell [15]": {"system": "Dendritic cell", "test": "Immunomodulatory activity in PMA/ionomycin-stimulated C57BL/6 mouse bone marrow derived dendritic cells assessed as increase in IL-10 production at 5 ug/ml treated for 48 hrs starting from 12 hrs post PMA/ionomycin stimulation", "assay_type": "functional, cell-based"}, "T-cell [16]": {"system": "T-cell", "test": "Immunomodulatory activity in PMA/ionomycin-stimulated C57BL/6 mouse T cells assessed as increase in IL-10 production at 5 ug/ml treated for 48 hrs starting from 12 hrs post PMA/ionomycin stimulation", "assay_type": "functional, cell-based", "in_short": "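Mouse lymph-node T cells were activated 12 h with PMA (5 ng/ml) plus ionomycin (500 ng/ml), then cultured 48 h with compound or PBS. Secreted cytokines were measured in the culture supernatants; n=5 mice per group.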"}, "[17]": {"molecular_target": "T2, Sigma intracellular receptor 2 (Rattus norvegicus, UniProt Q5U3Y7)", "T2 sequence (Q5U3Y7 whole entry)": "T1 sequence (whole entry)", "test": "Displacement of [3H]DTG from sigma2 receptor in rat liver membranes after 120 mins by scintillation counting method", "assay_type": "cell membranes"}}, "note": "Activity calls are given as the source filed them. The calls are words filed in the database; no cut-off is given here.", "data": [{"smiles": "CN1CCN(C(=O)Cc2ccc(Cl)c(Cl)c2)[C@H]2[C@@H]1CCC[C@@H]2N1CCCC1", "values": [{"measurement": "inhibition", "setting": "[1]", "value": 4, "unit": "%"}]}, {"smiles": "O=C(Cc1ccc(Cl)c(Cl)c1)N1CCN[C@H]2CCC[C@H](N3CCCC3)[C@H]21", "note": "(racemic)", "values": [{"measurement": "inhibition", "setting": "Mus musculus [2]", "value": "Active"}, {"measurement": "Activity", "setting": "T-cell [3]", "value": 7.6, "unit": "%"}, {"measurement": "Activity", "setting": "Mus musculus [4]", "value": "Active"}, {"measurement": "Activity", "setting": "Mus musculus [5]", "value": "Active"}, {"measurement": "Activity", "setting": "T-cell [6]", "value": 25.6, "unit": "%"}, {"measurement": "Activity", "setting": "Mus musculus [7]", "value": "Active"}, {"measurement": "Activity", "setting": "Dendritic cell [8]", "value": "inactive"}, {"measurement": "Activity", "setting": "T-cell [9]", "value": "inactive"}, {"measurement": "inhibition", "setting": "[1]", "value": 5, "unit": "%"}, {"measurement": "Activity", "setting": "Mus musculus [10]", "value": 0.5, "unit": "%"}]}, {"smiles": "O=C(Cc1ccc(Cl)c(Cl)c1)N1CCN(Cc2cn(CCF)nn2)[C@H]2CCC[C@H](N3CCCC3)[C@H]21", "note": "(racemic)", "values": [{"measurement": "inhibition", "setting": "Mus musculus [2]", "value": "Active"}, {"measurement": "Activity", "setting": "T-cell [3]", "value": 10.4, "unit": "%"}, {"measurement": "Activity", "setting": "Mus musculus [4]", "value": "Active"}, {"measurement": "Activity", "setting": "Dendritic cell [11]", "value": "Active"}, {"measurement": "Activity", "setting": "Mus musculus [5]", "value": "Active"}, {"measurement": "Activity", "setting": "T-cell [6]", "value": 14.8, "unit": "%"}, {"measurement": "Activity", "setting": "Mus musculus [7]", "value": "Active"}, {"measurement": "Activity", "setting": "T-cell [12]", "value": "Active"}, {"measurement": "Activity", "setting": "Dendritic cell [8]", "value": "Active"}, {"measurement": "Activity", "setting": "T-cell [9]", "value": "Active"}, {"measurement": "Activity", "setting": "T-cell [13]", "value": "Active"}, {"measurement": "inhibition", "setting": "[1]", "value": 0, "unit": "%"}, {"measurement": "Activity", "setting": "Mus musculus [10]", "value": 0.2, "unit": "%"}, {"measurement": "Activity", "setting": "Dendritic cell [14]", "value": "Active"}, {"measurement": "Activity", "setting": "Dendritic cell [15]", "value": "Active"}, {"measurement": "Activity", "setting": "T-cell [16]", "value": "Active"}]}, {"smiles": "CCCCN1CCN(C(=O)Cc2ccc(Cl)c(Cl)c2)[C@@H]2[C@@H](N3CCCC3)CCC[C@@H]21", "note": "(racemic)", "values": [{"measurement": "Ki", "setting": "[17]", "value": 1300, "unit": "nM"}]}, {"smiles": "CCCN1CCN(C(=O)Cc2ccc(Cl)c(Cl)c2)[C@@H]2[C@@H](N3CCCC3)CCC[C@@H]21", "note": "(racemic)", "values": [{"measurement": "Ki", "setting": "[17]", "value": 2400, "unit": "nM"}]}, {"smiles": "CC(C)(C)OC(=O)N1CCN(C(=O)Cc2ccc(Cl)c(Cl)c2)[C@@H]2[C@@H](N3CCCC3)CCC[C@@H]21", "note": "(racemic)", "values": [{"measurement": "inhibition", "setting": "[1]", "value": 16, "unit": "%"}]}, {"smiles": "COC(=O)N1CCN(C(=O)Cc2ccc(Cl)c(Cl)c2)[C@@H]2[C@@H](N3CCCC3)CCC[C@@H]21", "note": "(racemic)", "values": [{"measurement": "inhibition", "setting": "[1]", "value": 8, "unit": "%"}]}, {"smiles": "O=C(Cc1ccc(Cl)c(Cl)c1)N1CCN(CCCCF)[C@H]2CCC[C@H](N3CCCC3)[C@H]21", "note": "(racemic)", "values": [{"measurement": "inhibition", "setting": "[1]", "value": 8, "unit": "%"}]}, {"smiles": "O=C(Cc1ccc(Cl)c(Cl)c1)N1CCN(CCF)[C@H]2CCC[C@H](N3CCCC3)[C@H]21", "note": "(racemic)", "values": [{"measurement": "inhibition", "setting": "[1]", "value": 3, "unit": "%"}]}, {"smiles": "O=C(Cc1ccc(Cl)c(Cl)c1)N1CCN(Cc2ccc(F)cc2)[C@H]2CCC[C@H](N3CCCC3)[C@H]21", "note": "(racemic)", "values": [{"measurement": "inhibition", "setting": "[1]", "value": 0, "unit": "%"}]}, {"smiles": "CCN1CCN(C(=O)Cc2ccc(Cl)c(Cl)c2)[C@H]2[C@@H]1CCC[C@@H]2N1CCCC1", "note": "(relative stereo)", "values": [{"measurement": "inhibition", "setting": "[1]", "value": 16, "unit": "%"}]}, {"smiles": "O=C(Cc1ccc(Cl)c(Cl)c1)N1CCN(C(=O)COCCF)[C@H]2CCC[C@H](N3CCCC3)[C@H]21", "note": "(relative stereo)", "values": [{"measurement": "inhibition", "setting": "[1]", "value": 0, "unit": "%"}]}]}
